The source made the active and inactive calls. The rule behind the calls is not given here.
Assays:
[1] = Dissociation constant, pKa of the compound in 1:1 v/v D2O/CD3OD by 1H-NMR spectrometric method; type: physicochemical
Procedure, shortened: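 Samples in D2O/CD3OD (1:1 v/v) were adjusted with DCl/NaOD to a series of pH* values, read on a meter calibrated with non-deuterated standards, and 1H-NMR was recorded at 400 MHz. Imidazole proton chemical shifts were plotted against pH* and fitted sigmoidally. The pKa* was converted by pH = 0.929 pH* + 0.42.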

[2] = Half life in H2O/MeOH buffered with Na2CO3/NaHCO3 at pH 10.3 in presence of alkyl radical scavenger TEMPOR by 31P[1H]-NMR analysis; type: physicochemical; conditions: buffer, pH 10.3
[3] = Half life in H2O/MeOH buffered with HCl/KCl at pH 2.2 in presence of alkyl radical scavenger TEMPOR by 31P[1H]-NMR analysis; type: physicochemical; conditions: buffer
[4] = Half life in H2O/MeOH buffered with HEPES/NaCl at pH 7.4 in presence of alkyl radical scavenger TEMPOR by 31P[1H]-NMR analysis; type: physicochemical; conditions: buffer
[5] = n-octanol/phosphate buffered saline partition coefficient, log D of the compound at pH 7.4 by shake-flask method; type: physicochemical; conditions: octanol/water
Procedure, shortened: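 Shake-flask partition between pre-saturated n-octanol and PBS at pH 7.4. The aqueous phase was quantified by RP-HPLC on a 4.6 × 50 mm column, eluting with CH3CN/H2O (each with 0.1% TFA) from 10:90 to 100:0 over 10 min.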

[6] = Drug homolysis in H2O/MeOH buffered with Na2CO3/NaHCO3 at pH 10.3 assessed as activation energy in presence of alkyl radical scavenger TEMPOR by 31P[1H]-NMR analysis
[7] = Drug homolysis in H2O/MeOH buffered with HCl/KCl at pH 2.2 assessed as activation energy in presence of alkyl radical scavenger TEMPOR by 31P[1H]-NMR analysis
[8] = Drug homolysis in H2O/MeOH buffered with Na2CO3/NaHCO3 at pH 10.3 assessed as rate constant by measuring nitroxide level in presence of alkyl radical scavenger TEMPOR by 31P[1H]-NMR analysis
[9] = Drug homolysis in H2O/MeOH buffered with HEPES/NaCl at pH 7.4 assessed as rate constant by measuring nitroxide level in presence of alkyl radical scavenger TEMPOR by 31P[1H]-NMR analysis
[10] = Drug homolysis in H2O/MeOH buffered with HCl/KCl at pH 2.2 assessed as rate constant by measuring nitroxide level in presence of alkyl radical scavenger TEMPOR by 31P[1H]-NMR analysis
[11] = Drug homolysis in H2O/MeOH buffered with HEPES/NaCl at pH 7.4 assessed as activation energy in presence of alkyl radical scavenger TEMPOR by 31P[1H]-NMR analysis
U-87 MG = assay: Cytotoxicity against human U87MG cells assessed as reduction in cell survival measured after 72 hrs by MTT assay; type: functional, cell-based; conditions: for Activity: U-87MG ATCC
Procedure, shortened: (§1)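 MTT viability on 2D cultures, U87-MG in DMEM and U251-MG in EMEM with […], both with 10% FBS and Pen Strep. 5000 cells seeded, then 72 h exposure to 500, 250, 100, 50, 25, 10 and 5 μM (DMSO at most […]). MTT 0.5 mg/mL for 1 h, formazan in DMSO read at 550 nm. Survival as % of control. IC50 determined graphically. At least triplicate.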

U-251 [12] = assay: Cytotoxicity against human U251MG cells assessed as reduction in cell survival measured after 72 hrs by MTT assay; type: functional, cell-based; procedure, shortened: as §1
U-251 [13] = assay: Cytotoxicity against human U251MG cells assessed as reduction in cell survival at IC50 measured after 72 hrs in presence of alkyl radical scavenger troxerutin by MTT assay; type: functional, cell-based
Procedure, shortened: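 U251-MG cells in EMEM (10% FBS, Pen Strep, […]) were exposed for 72 h to alkoxyamine together with an equal concentration of the alkyl radical scavenger troxerutin. Survival was read by MTT (0.5 mg/mL, 1 h, OD 550 nm) as % of control, and compared with alkoxyamine alone. At least triplicate.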

[14] = Stability in H2O/MeOH buffered with HEPES/NaCl at pH 7.4 assessed as temperature; type: physicochemical; conditions: buffer
[15] = Stability in H2O/MeOH buffered with Na2CO3/NaHCO3 at pH 10.3 assessed as temperature; type: physicochemical; conditions: buffer

SMILES | t1/2 [4] | logD [5] | Kdiss [9] | Ea [11] [kcal/mol] | Activity (U-87 MG) | Activity (U-251 [12]) | further results
CCOP(=O)(OCC)C(N(OC(C)c1cn(C)cn1)C(C)(C)C)C(C)(C)C (stereo in doubt; form 2) [listing 1 of 2 here] | 22 days | 3.8 |  |  |  |  | pKa [1]: 6.56; t1/2 [2]: 70 days; t1/2 [3]: 7 days
CCOP(=O)(OCC)C(N(OC(C)c1ncc[nH]1)C(C)(C)C)C(C)(C)C (stereo in doubt; form 2) |  |  | 2.61 ×10⁻⁴ /s | 28.2 | Dose-dependent effect | Dose-dependent effect | Ea [6]: 29.1 kcal/mol; Ea [7]: 26.6 kcal/mol; Kdiss [8]: 2.47 ×10⁻⁴ /s; Kdiss [10]: 9.16 ×10⁻⁴ /s
CCOP(=O)(OCC)C(N(OC(C)n1cc[n+](C)c1)C(C)(C)C)C(C)(C)C (stereo in doubt; form 2) [listing 1 of 2 here] |  |  | 2.84 ×10⁻⁵ /s | 32.3 | Dose-dependent effect | Dose-dependent effect | Activity (U-251 [13]): Active
CCOP(=O)(OCC)C(N(OC(C)c1n(C)cc[n+]1C)C(C)(C)C)C(C)(C)C (stereo in doubt; form 1) [listing 1 of 2 here] | 0.417 days | -0.2 |  |  |  |  | T [14]: 70 °C; IC50 (U-87 MG): 25 to 380 µM
CCOP(=O)(OCC)C(N(OC(C)n1cc[n+](C)c1)C(C)(C)C)C(C)(C)C (stereo in doubt; form 2) [listing 2 of 2 here] |  | 0.3 |  |  |  |  | 
CCOP(=O)(OCC)C(N(OC(C)c1n(C)cc[n+]1C)C(C)(C)C)C(C)(C)C (stereo in doubt; form 1) [listing 2 of 2 here] |  |  | 1.27 ×10⁻³ /s | 27.1 | Dose-dependent effect | Dose-dependent effect | 
CCOP(=O)(OCC)C(N(OC(C)n1cc[n+](C)c1)C(C)(C)C)C(C)(C)C (stereo in doubt; form 1) [listing 1 of 2 here] |  |  | 2.84 ×10⁻⁵ /s | 32.3 | Dose-dependent effect | Dose-dependent effect | Activity (U-251 [13]): Active
CCOP(=O)(OCC)C(N(OC(C)c1c[nH]cn1)C(C)(C)C)C(C)(C)C (stereo in doubt; form 2) [listing 1 of 2 here] |  |  | 1.95 ×10⁻⁴ /s | 29.2 | Dose-dependent effect | Dose-dependent effect | Ea [6]: 29.5 kcal/mol; Ea [7]: 29 kcal/mol; Kdiss [8]: 4.07 ×10⁻⁵ /s; Kdiss [10]: 2.8 ×10⁻⁴ /s
CCOP(=O)(OCC)C(N(OC(C)c1cn(C)c[n+]1C)C(C)(C)C)C(C)(C)C (stereo in doubt; form 2) |  |  | 1.61 ×10⁻³ /s | 27.7 | Dose-dependent effect | Dose-dependent effect | 
CCOP(=O)(OCC)C(N(OC(C)c1ncc[nH]1)C(C)(C)C)C(C)(C)C (stereo in doubt; form 1) | 3.38 days | 4.1 |  |  |  |  | pKa [1]: 6.04; t1/2 [2]: 13 days; t1/2 [3]: 0.21 days
CCOP(=O)(OCC)C(N(OC(C)c1nccn1C)C(C)(C)C)C(C)(C)C (stereo in doubt; form 2) |  |  | 1.28 ×10⁻³ /s | 27.1 | Dose-dependent effect | Dose-dependent effect | Ea [6]: 27.9 kcal/mol; Ea [7]: 26.1 kcal/mol; Kdiss [8]: 1.23 ×10⁻³ /s; Kdiss [10]: 1.8 ×10⁻³ /s
CCOP(=O)(OCC)C(N(OC(C)c1c[nH]cn1)C(C)(C)C)C(C)(C)C (stereo in doubt; form 2) [listing 2 of 2 here] | 13 days | 4 |  |  |  |  | pKa [1]: 6.13; t1/2 [2]: 19 days; t1/2 [3]: 8 days; T [15]: 70 °C; IC50 (U-251 [12]; U-251, 72 h): 20 µM
CCOP(=O)(OCC)C(N(OC(C)c1cn(C)cn1)C(C)(C)C)C(C)(C)C (stereo in doubt; form 2) [listing 2 of 2 here] |  |  | 1.24 ×10⁻⁴ /s | 29.5 | Dose-dependent effect | Dose-dependent effect | Ea [6]: 30.3 kcal/mol; Ea [7]: 28.8 kcal/mol; Kdiss [8]: 4.57 ×10⁻⁵ /s; Kdiss [10]: 3.55 ×10⁻⁴ /s
CCOP(=O)(OCC)C(N(OC(C)n1cc[n+](C)c1)C(C)(C)C)C(C)(C)C (stereo in doubt; form 1) [listing 2 of 2 here] | 5 yr | -0.1 |  |  |  |  | T [14]: 100 °C; IC50 (U-87 MG): 25 to 380 µM

Reference: ChEMBL document CHEMBL4339209, “Chemical modifications of imidazole-containing alkoxyamines increase C-ON bond homolysis rate: Effects on their cytotoxic properties in glioblastoma cells” (Bioorg Med Chem, 2019)
